ChEMBL document CHEMBL1143665, “Novel acyclic enediynes inhibit Cyclin A and Cdc25C expression and induce apoptosis phenomenon to show potent antitumor proliferation” (2007)
Calls of active or inactive are those of the source. The rule behind the calls is not given here.

Columns and labels:
SF-295 = experiment: Cytotoxicity against human SF295 cells; format: functional
K562 [1] = experiment: Cytotoxicity against human K562 cells; format: functional
DU-145 = experiment: Cytotoxicity against human DU145 cells; format: functional
SR = experiment: Cytotoxicity against human SR cells; format: functional
HCT-15 = experiment: Cytotoxicity against human HCT15 cells; format: functional
LOX IMVI = experiment: Cytotoxicity against human LOX IMVI cells; format: functional
OVCAR-3 = experiment: Cytotoxicity against human OVCAR-3 cells; format: functional
MDA-MB-435 = experiment: Cytotoxicity against human MDA-MB-435 cells; format: functional
K562 [2] = experiment: Cell cycle arrest in human K562 cells by accumulation at G0/G1 phase cell at 50 uM after 24 hrs relative to control; format: functional
Summary of the method: (§1)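 K-562 cells (RPMI 1640, 10% fetal calf serum, 37 °C, 5% CO2) exposed 24 h, pelleted, fixed in ice-cold 70% ethanol 30 min, RNase A (1 mg/ml) 37 °C 30 min, propidium iodide stain 30 min at room temperature in the dark; DNA content of 10,000 events by flow cytometry; phase and sub-G1 percentages compared with untreated control.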

K562 [3] = experiment: Cell cycle arrest in human K562 cells by accumulation at S phase cell at 50 uM after 24 hrs relative to control; format: functional; summary of the method: as §1
K562 [4] = experiment: Cell cycle arrest in human K562 cells by accumulation at G2/M phase cell at 50 uM after 24 hrs relative to control; format: functional; summary of the method: as §1
K562 [5] = experiment: Induction of apoptosis in human K562 cells assessed as accumulation at subG1 phase at 50 uM after 24 hrs relative to control; format: functional; summary of the method: as §1
K562 [6] = experiment: Decrease in Cyclin A protein levels in human K562 cells at 25 uM; format: functional, cell-based
Summary of the method: (§2)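 Western blot of treated K-562 cells: lysis in Tris pH 7.5/1% NP-40/EDTA/NaCl with protease inhibitors on ice 30 min, spun 20,000g 30 min 4 °C; 50 µg lysate on 12% SDS-PAGE, PVDF transfer, probed with anti-Cdk1, -Cdk2, -Cyclin A, -Cyclin B1 or -Cdc25C; enhanced chemiluminescence detection.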

K562 [7] = experiment: Decrease in Cyclin A protein levels in human K562 cells at 50 uM; format: functional, cell-based; summary of the method: as §2
K562 [8] = experiment: Decrease in Cdc25C protein levels in human K562 cells at 25 uM; format: functional, cell-based; summary of the method: as §2
K562 [9] = experiment: Decrease in Cdc25C protein levels in human K562 cells at 50 uM; format: functional, cell-based; summary of the method: as §2
K562 [10] = experiment: Effect on Cyclin B protein levels in human K562 cells at 25 uM; format: functional, cell-based; summary of the method: as §2
K562 [11] = experiment: Effect on Cyclin B protein levels in human K562 cells at 50 uM; format: functional, cell-based; summary of the method: as §2
K562 [12] = experiment: Effect on Cdk1 protein levels in human K562 cells at 25 uM; format: functional, cell-based; summary of the method: as §2
K562 [13] = experiment: Effect on Cdk1 protein levels in human K562 cells at 50 uM; format: functional, cell-based; summary of the method: as §2
K562 [14] = experiment: Effect on Cdk2 protein levels in human K562 cells at 25 uM; format: functional, cell-based; summary of the method: as §2
K562 [15] = experiment: Effect on Cdk2 protein levels in human K562 cells at 50 uM; format: functional, cell-based; summary of the method: as §2
Caspase-3 (Homo sapiens) [16] = target: T1, Caspase-3 (Homo sapiens) (UniProt P42574); experiment: Increase in caspase 3 activation in human K562 cells at 50 uM relative to control; format: cell-based
T1 sequence (whole entry): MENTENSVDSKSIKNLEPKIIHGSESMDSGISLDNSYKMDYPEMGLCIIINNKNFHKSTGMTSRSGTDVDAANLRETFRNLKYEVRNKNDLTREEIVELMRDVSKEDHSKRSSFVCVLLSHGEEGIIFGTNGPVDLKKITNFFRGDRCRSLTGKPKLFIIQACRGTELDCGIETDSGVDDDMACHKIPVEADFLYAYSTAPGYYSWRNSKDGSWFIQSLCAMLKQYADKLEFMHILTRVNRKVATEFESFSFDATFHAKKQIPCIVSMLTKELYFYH
Summary of the method: (§3)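 K-562 cells treated 24 h, washed, lysed in 50 mM Tris-HCl pH 7.4, 1 mM EDTA, 10 mM EGTA, spun 18,000g 3 min; lysate (50 µg protein) incubated with 100 µM caspase-specific colorimetric substrate at 37 °C for 1 h; cleavage read as absorbance at 405 nm, expressed as fold of control.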

Caspase-3 (Homo sapiens) [17] = target: T1, Caspase-3 (Homo sapiens); experiment: Increase in caspase 3 activation in human K562 cells at 25 uM relative to control; format: cell-based; summary of the method: as §3
Caspase-8 (Homo sapiens) [18] = target: Caspase-8 (Homo sapiens) (UniProt Q14790); experiment: Increase in caspase 8 activation in human K562 cells at 25 uM relative to control; format: cell-based; summary of the method: as §3
Caspase-8 (Homo sapiens) [19] = target: Caspase-8 (Homo sapiens) (UniProt Q14790); experiment: Increase in caspase 8 activation in human K562 cells at 50 uM relative to control; format: cell-based; summary of the method: as §3
Caspase-9 (Homo sapiens) [20] = target: T2, Caspase-9 (Homo sapiens) (UniProt P55211); experiment: Increase in caspase 9 activation in human K562 cells at 25 uM relative to control; format: cell-based; summary of the method: as §3
T2 sequence (whole entry): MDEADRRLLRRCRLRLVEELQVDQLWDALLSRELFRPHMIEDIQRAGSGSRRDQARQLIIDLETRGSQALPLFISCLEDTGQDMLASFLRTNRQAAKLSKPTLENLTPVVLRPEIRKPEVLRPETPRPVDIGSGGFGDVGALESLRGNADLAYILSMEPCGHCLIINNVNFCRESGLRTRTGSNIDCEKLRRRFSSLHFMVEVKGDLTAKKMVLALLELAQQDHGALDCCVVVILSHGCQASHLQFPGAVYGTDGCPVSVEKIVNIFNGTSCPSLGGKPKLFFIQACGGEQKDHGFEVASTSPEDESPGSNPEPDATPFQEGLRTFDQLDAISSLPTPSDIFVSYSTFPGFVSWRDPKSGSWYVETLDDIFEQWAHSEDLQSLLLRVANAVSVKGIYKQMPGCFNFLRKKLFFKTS

Caspase-9 (Homo sapiens) [21] = target: T2, Caspase-9 (Homo sapiens); experiment: Increase in caspase 9 activation in human K562 cells at 50 uM relative to control; format: cell-based; summary of the method: as §3
K562 [22] = experiment: Induction of apoptosis in human K562 cells at 50 uM in presence of Z-DEVD-FMK; format: functional
Summary of the method: (§4)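 K-562 cells preincubated 1 h with caspase-3 (Z-DEVD-FMK), -8 (Z-IETD-FMK) or -9 (Z-LEHD-FMK) inhibitor, then exposed 24 h; cells fixed in 70% ethanol, RNase A (500 U/ml) 37 °C 15 min, propidium iodide 50 µg/ml in PBS; sub-G1 fraction by flow cytometry.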

K562 [23] = experiment: Induction of apoptosis in human K562 cells at 50 uM in presence of Z-IETD-FMK; format: functional; summary of the method: as §4
K562 [24] = experiment: Induction of apoptosis in human K562 cells at 50 uM in presence of Z-LEHD-FMK; format: functional; summary of the method: as §4
M14 = experiment: Cytotoxicity against human M14 cells; format: functional
SK-OV-3 = experiment: Cytotoxicity against human SKOV3 cells; format: functional
MDA-MB-231 = experiment: Cytotoxicity against human MDA-MB-231 cells; format: functional

Caspase-8 (Homo sapiens), sequence (Q14790 217-374 limits assumed): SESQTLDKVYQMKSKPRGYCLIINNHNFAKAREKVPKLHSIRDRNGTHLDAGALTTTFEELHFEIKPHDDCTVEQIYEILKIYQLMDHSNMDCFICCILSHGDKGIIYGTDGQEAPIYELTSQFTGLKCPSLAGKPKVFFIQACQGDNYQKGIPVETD
Caspase-8 (Homo sapiens), sequence (Q14790 385-479 limits assumed): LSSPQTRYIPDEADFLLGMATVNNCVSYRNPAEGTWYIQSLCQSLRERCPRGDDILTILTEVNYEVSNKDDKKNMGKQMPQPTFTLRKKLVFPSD

SMILES | GI50 (SF-295) | GI50 (K562 [1]) | GI50 (DU-145) | GI50 (SR) | GI50 (HCT-15) | GI50 (LOX IMVI) | GI50 (OVCAR-3) | GI50 (MDA-MB-435) | Activity (K562 [2]) | Activity (K562 [3]) | Activity (K562 [4]) | Activity (K562 [5]) | also measured
OCCCCC#Cc1ccccc1C#Cc1ccccc1C(F)(F)F | 2.3 µM | 1.1 µM | 6.1 µM | 0.4 µM | 3.5 µM | 4.9 µM | 2.3 µM | 0.8 µM | 2.7% | 10.8% | 86.5% | 10.47% | Activity (K562 [6]): Active; Activity (K562 [7]): Active; Activity (K562 [8]): Active; Activity (K562 [9]): Active; Activity (K562 [10]): inactive; Activity (K562 [11]): inactive; Activity (K562 [12]): inactive; Activity (K562 [13]): inactive; Activity (K562 [14]): inactive; Activity (K562 [15]): inactive
N#Cc1ccc(C#Cc2ccccc2C#CCCCCO)cc1 | 21.5 µM | 21.7 µM | 16 µM | – | 15.6 µM | 18.3 µM | 19.9 µM | 18.9 µM | 51.2% | 38% | 10.8% | 5.65% | –
OCCCCC#Cc1ccccc1C#Cc1cccc(C(F)(F)F)c1 | 16.5 µM | 22.5 µM | 15.3 µM | 18.3 µM | 16.3 µM | 17.5 µM | 16.8 µM | 16.9 µM | 30.6% | 40% | 29.4% | 3.84% | –
OCCCCC#Cc1ccccc1C#Cc1ccccn1 | 21.8 µM | 29 µM | 9.8 µM | 25.5 µM | 29.8 µM | 27.7 µM | 26.1 µM | 25.1 µM | 30.4% | 52.6% | 17% | 4.4% | –
COc1ccccc1C#Cc1ccccc1C#CCCCCO | 22.1 µM | 15.5 µM | 14.3 µM | 1 µM | 19.9 µM | 17.9 µM | 19.8 µM | 20.2 µM | 30.9% | 41.5% | 27.6% | 8.08% | –
OCCCCC#Cc1ccccc1C#Cc1ccc(O)cc1 | 16.2 µM | 20.4 µM | 16.8 µM | – | 14.1 µM | 13.6 µM | 14.8 µM | 16.1 µM | 25.6% | 39.5% | 34.9% | 23.56% | Fold change (Caspase-3 (Homo sapiens) [16]): 2.6; Fold change (Caspase-3 (Homo sapiens) [17]): 1.4; Fold change (Caspase-8 (Homo sapiens) [18]): 1.2; Fold change (Caspase-8 (Homo sapiens) [19]): 1.8; Fold change (Caspase-9 (Homo sapiens) [20]): 1.5; Fold change (Caspase-9 (Homo sapiens) [21]): 1.7; Activity (K562 [22]): 17%; Activity (K562 [23]): 19%; Activity (K562 [24]): 42%
OCCCCC#Cc1ccccc1C#Cc1ccccc1 | 0.15 µM | 21.1 µM | 5.22 µM | – | – | – | – | – | – | – | – | – | GI50 (M14): 10 µM; GI50 (SK-OV-3): 10.7 µM; GI50 (MDA-MB-231): 4.29 µM
